In brackets after ≈: the same amount, converted by molar mass.
How the values were obtained:
Format in all cases: functional
Staphylococcus hominis = experiment: Antibacterial activity against methicillin-resistant, inducible MLS-resistant, coagulase-deficient Staphylococcus hominis E 3 by broth microdilution method
Procedure, shortened: (§1)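 Clinical isolates confirmed by 16S rDNA sequencing. MIC determined by broth microdilution following CLSI recommendations. Quality-control strains were S. aureus ATCC 29213 and S. pneumoniae ATCC 49619. Azithromycin and clarithromycin were run in parallel as reference agents.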

[1] = test system: Staphylococcus epidermidis; experiment: Antibacterial activity against methicillin-resistant, constitutive MLS-resistant Staphylococcus epidermidis E 2 by broth microdilution method; procedure, shortened: as §1
[2] = test system: Staphylococcus epidermidis; experiment: Antibacterial activity against methicillin-susceptible, inducible MLS-resistant Staphylococcus epidermidis E 1 by broth microdilution method; procedure, shortened: as §1
[3] = test system: Staphylococcus haemolyticus; experiment: Antibacterial activity against methicillin-resistant, constitutive MLS-resistant, coagulase-deficient Staphylococcus haemolyticus PU 19 expressing ermA gene by broth microdilution method; procedure, shortened: as §1
Staphylococcus aureus [4] = experiment: Antibacterial activity against methicillin-resistant, inducible MLS-resistant Staphylococcus aureus PU 32 expressing ermA gene by broth microdilution method; procedure, shortened: as §1
Staphylococcus aureus [5] = experiment: Antibacterial activity against erythromycin-susceptible Staphylococcus aureus ATCC 29213 by broth microdilution method
Procedure, shortened: (§2)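 MIC by broth microdilution following CLSI recommendations. Clinical isolates were identified by 16S rDNA sequencing and labeled by genotype and phenotype. S. aureus ATCC 29213 and S. pneumoniae ATCC 49619 served as control strains, with azithromycin and clarithromycin as reference agents.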

Streptococcus pyogenes [6] = experiment: Antibacterial activity against erythromycin-susceptible Streptococcus pyogenes A3 by broth microdilution method; procedure, shortened: as §2
Streptococcus pyogenes [7] = experiment: Antibacterial activity against constitutive MLS-resistant Streptococcus pyogenes A2 by broth microdilution method; procedure, shortened: as §1
[8] = test system: Streptococcus dysgalactiae; experiment: Antibacterial activity against erythromycin-resistant Streptococcus dysgalactiae A1 expressing efflux pump by broth microdilution method; procedure, shortened: as §1
Streptococcus pneumoniae [9] = experiment: Antibacterial activity against penicillin-susceptible, constitutive MLS-resistant Streptococcus pneumoniae PU 27 expressing erm gene by broth microdilution method; procedure, shortened: as §1
Streptococcus pneumoniae [10] = experiment: Antibacterial activity against penicillin-susceptible Streptococcus pneumoniae PU 09 expressing mef gene by broth microdilution method; procedure, shortened: as §2
Streptococcus pneumoniae [11] = experiment: Antibacterial activity against penicillin-resistant, constitutive MLS-resistant Streptococcus pneumoniae PU 11 expressing erm and mef genes by broth microdilution method; procedure, shortened: as §1
Streptococcus pneumoniae [12] = experiment: Antibacterial activity against erythromycin-sensitive Streptococcus pneumoniae ATCC 49619 by broth microdilution method; procedure, shortened: as §2
Staphylococcus aureus [13] = experiment: Antibacterial activity against methicillin-sensitive, inducible MLS-resistant Staphylococcus aureus PU 64 expressing ermA gene by broth microdilution method; procedure, shortened: as §1
Staphylococcus aureus [14] = experiment: Antibacterial activity against methicillin-resistant, constitutive MLS-resistant Staphylococcus aureus PU 20 expressing ermC gene by broth microdilution method; procedure, shortened: as §1

| SMILES | MIC (Staphylococcus hominis) [µg/mL] | MIC [1] [µg/mL] | MIC [2] [µg/mL] | MIC [3] [µg/mL] | MIC (Staphylococcus aureus [4]) [µg/mL] | MIC (Staphylococcus aureus [5]) [µg/mL] | MIC (Streptococcus pyogenes [6]) [µg/mL] | MIC (Streptococcus pyogenes [7]) [µg/mL] | MIC [8] [µg/mL] | MIC (Streptococcus pneumoniae [9]) [µg/mL] | MIC (Streptococcus pneumoniae [10]) [µg/mL] | MIC (Streptococcus pneumoniae [11]) [µg/mL] | MIC (Streptococcus pneumoniae [12]) [µg/mL] | MIC (Staphylococcus aureus [13]) [µg/mL] | MIC (Staphylococcus aureus [14]) [µg/mL] |
| --- | --- | --- | --- | --- | --- | --- | --- | --- | --- | --- | --- | --- | --- | --- | --- |
| CC[C@H]1OC(=O)[C@H](C)C(=O)[C@H](C)[C@@H](O[C@@H]2O[C@H](C)C[C@H](N(C)C)[C@H]2O)[C@](C)(OC)C[C@@H](C)/C(=N\OCC#Cc2ccc(C(=O)c3ccccc3)s2)[C@H](C)[C@H]2OC(=O)O[C@@]21C | 2 (≈ 2.34 µM) | 128 (≈ 150 µM) | 2 (≈ 2.34 µM) | 128 (≈ 150 µM) | 2 (≈ 2.34 µM) | 2 (≈ 2.34 µM) | 0.064 (≈ 0.075 µM) | 32 (≈ 37.5 µM) | 2 (≈ 2.34 µM) | 1 (≈ 1.17 µM) | 2 (≈ 2.34 µM) | 64 (≈ 75 µM) | 0.125 (≈ 0.147 µM) |  |  |
| CC[C@H]1OC(=O)[C@H](C)C(=O)[C@H](C)[C@@H](O[C@@H]2O[C@H](C)C[C@H](N(C)C)[C@H]2O)[C@](C)(OC)C[C@@H](C)/C(=N\OCC#Cc2ccnc3ccccc23)[C@H](C)[C@H]2OC(=O)O[C@@]21C | 0.25 (≈ 0.315 µM) | 64 (≈ 80.6 µM) | 0.25 (≈ 0.315 µM) | 64 (≈ 80.6 µM) | 0.5 (≈ 0.63 µM) | 0.5 (≈ 0.63 µM) | 0.016 (≈ 0.0202 µM) | 32 (≈ 40.3 µM) | 0.25 (≈ 0.315 µM) | 1 (≈ 1.26 µM) | 0.5 (≈ 0.63 µM) | 32 (≈ 40.3 µM) | 0.016 (≈ 0.0202 µM) |  |  |
| CC[C@H]1OC(=O)[C@H](C)C(=O)[C@H](C)[C@@H](O[C@@H]2O[C@H](C)C[C@H](N(C)C)[C@H]2O)[C@](C)(OC)C[C@@H](C)/C(=N\OCC#Cc2cnc3ccccc3c2)[C@H](C)[C@H]2OC(=O)O[C@@]21C | 0.25 (≈ 0.315 µM) | > 256 | 0.25 (≈ 0.315 µM) | 128 (≈ 161 µM) | 0.5 (≈ 0.63 µM) | 0.25 (≈ 0.315 µM) | ≤ 0.008 | 64 (≈ 80.6 µM) | 0.5 (≈ 0.63 µM) | 0.5 (≈ 0.63 µM) | 0.5 (≈ 0.63 µM) | 64 (≈ 80.6 µM) | ≤ 0.008 | 0.25 (≈ 0.315 µM) | 128 (≈ 161 µM) |
| CC[C@H]1OC(=O)[C@H](C)C(=O)[C@H](C)[C@@H](O[C@@H]2O[C@H](C)C[C@H](N(C)C)[C@H]2O)[C@](C)(OC)C[C@@H](C)/C(=N\OCC#Cc2ccc3ncccc3c2)[C@H](C)[C@H]2OC(=O)O[C@@]21C | 0.125 (≈ 0.157 µM) | > 256 | 0.032 (≈ 0.0403 µM) | 64 (≈ 80.6 µM) | 0.125 (≈ 0.157 µM) | 0.125 (≈ 0.157 µM) | ≤ 0.008 | 64 (≈ 80.6 µM) | 0.25 (≈ 0.315 µM) | 0.25 (≈ 0.315 µM) | 0.25 (≈ 0.315 µM) | 64 (≈ 80.6 µM) | 0.016 (≈ 0.0202 µM) | 0.125 (≈ 0.157 µM) | 64 (≈ 80.6 µM) |
| CC[C@H]1OC(=O)[C@H](C)C(=O)[C@H](C)[C@@H](O[C@@H]2O[C@H](C)C[C@H](N(C)C)[C@H]2O)[C@](C)(OC)C[C@@H](C)/C(=N\OC/C=C/c2cnc3ccccc3c2)[C@H](C)[C@H]2OC(=O)O[C@@]21C | 0.064 (≈ 0.0804 µM) | > 256 | 0.032 (≈ 0.0402 µM) | > 256 | 0.5 (≈ 0.628 µM) | 0.25 (≈ 0.314 µM) | ≤ 0.008 | 32 (≈ 40.2 µM) | 0.25 (≈ 0.314 µM) | 0.125 (≈ 0.157 µM) | 0.25 (≈ 0.314 µM) | 32 (≈ 40.2 µM) | 0.016 (≈ 0.0201 µM) | 0.064 (≈ 0.0804 µM) | > 256 |
| CC[C@H]1OC(=O)[C@H](C)C(=O)[C@H](C)[C@@H](O[C@@H]2O[C@H](C)C[C@H](N(C)C)[C@H]2O)[C@](C)(OC)C[C@@H](C)/C(=N\OCCCc2cncc3ccccc23)[C@H](C)[C@H]2OC(=O)O[C@@]21C | 0.5 (≈ 0.627 µM) | > 256 | 0.25 (≈ 0.313 µM) | > 256 | 0.5 (≈ 0.627 µM) | 0.125 (≈ 0.157 µM) | 0.016 (≈ 0.0201 µM) | 64 (≈ 80.2 µM) | 0.25 (≈ 0.313 µM) | 1 (≈ 1.25 µM) | 0.5 (≈ 0.627 µM) | 32 (≈ 40.1 µM) | 0.032 (≈ 0.0401 µM) | 0.25 (≈ 0.313 µM) | > 256 |
| CC[C@H]1OC(=O)[C@H](C)[C@@H](O[C@H]2C[C@@](C)(OC)[C@@H](O)[C@H](C)O2)[C@H](C)[C@@H](O[C@@H]2O[C@H](C)C[C@H](N(C)C)[C@H]2O)[C@](C)(OC)C[C@@H](C)C(=O)[C@H](C)[C@@H](O)[C@]1(C)O [CLARITHROMYCIN] | > 256 | > 256 | > 256 | > 256 | 1 (≈ 1.34 µM) | 0.25 (≈ 0.334 µM) | 0.032 (≈ 0.0428 µM) | > 256 | 8 (≈ 10.7 µM) | 1 (≈ 1.34 µM) | 4 (≈ 5.35 µM) | > 256 | 0.032 (≈ 0.0428 µM) | 2 (≈ 2.67 µM) | > 256 |
